In ChEMBL document CHEMBL1146904, “Potent 4-amino-5-azaindole factor VIIa inhibitors” (Bioorg Med Chem Lett, 2006):
pKi: −log10 of the molar value.

What was measured:
[1] = biological target: Coagulation factor VII/tissue factor (Homo sapiens) (UniProt P08709+P13726); test: Anticoagulant potency in human plasma by PT assay; format: functional, cell-free
Procedure, shortened: (§1)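 Clotting time measured at 37 °C in human plasma on an automated coagulometer, following the manufacturer's instructions. Tissue-factor-dependent clotting was read by PT. Tissue-factor-independent (intrinsic pathway) clotting was read by aPTT.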

[2] = Anticoagulant potency in human plasma by aPTT assay; format: functional; procedure, shortened: as §1
Coagulation factor VII = biological target: T1, Coagulation factor VII (Homo sapiens, UniProt P08709); test: Binding affinity to f7a/TF complex
T1 sequence (P08709 whole entry): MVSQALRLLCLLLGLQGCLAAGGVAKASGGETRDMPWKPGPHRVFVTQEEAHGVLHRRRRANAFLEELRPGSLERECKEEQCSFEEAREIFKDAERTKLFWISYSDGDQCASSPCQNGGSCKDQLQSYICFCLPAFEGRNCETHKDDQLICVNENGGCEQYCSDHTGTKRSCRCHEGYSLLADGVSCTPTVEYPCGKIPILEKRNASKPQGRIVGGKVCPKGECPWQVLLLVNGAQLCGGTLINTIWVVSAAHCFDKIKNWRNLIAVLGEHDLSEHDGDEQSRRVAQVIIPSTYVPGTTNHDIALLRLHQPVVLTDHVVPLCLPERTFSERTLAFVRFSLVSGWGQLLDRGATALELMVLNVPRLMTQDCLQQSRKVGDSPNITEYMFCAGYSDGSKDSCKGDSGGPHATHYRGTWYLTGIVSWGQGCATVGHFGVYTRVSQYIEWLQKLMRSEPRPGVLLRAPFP

Trypsin = Trypsin (Homo sapiens, UniProt P07477+P07478+P35030); test: Binding affinity to trypsin; format: protein assay
Prothrombin = Prothrombin (Homo sapiens, UniProt P00734); test: Binding affinity to thrombin
Coagulation factor X = Coagulation factor X (Homo sapiens, UniProt P00742); test: Binding affinity to f10a
Coagulation factor X, sequence (P00742 41-179 limits assumed): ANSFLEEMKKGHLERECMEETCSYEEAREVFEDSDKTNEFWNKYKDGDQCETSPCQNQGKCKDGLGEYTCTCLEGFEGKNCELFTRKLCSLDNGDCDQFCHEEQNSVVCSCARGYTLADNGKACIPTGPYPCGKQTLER
Coagulation factor X, sequence (P00742 235-488 limits assumed): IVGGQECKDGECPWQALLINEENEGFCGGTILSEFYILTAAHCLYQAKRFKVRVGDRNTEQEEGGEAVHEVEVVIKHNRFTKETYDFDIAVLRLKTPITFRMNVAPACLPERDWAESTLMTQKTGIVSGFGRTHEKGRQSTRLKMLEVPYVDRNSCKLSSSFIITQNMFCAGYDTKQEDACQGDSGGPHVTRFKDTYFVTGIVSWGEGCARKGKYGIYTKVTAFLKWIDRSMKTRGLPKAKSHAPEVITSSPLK

SMILES	2PT [1] [µM]	2aPTT [2] [µM]	pKi (Coagulation factor VII)	Ki (Trypsin) [µM]	pKi (Prothrombin)	pKi (Coagulation factor X)
CC(C)(C(=O)O)c1cc(-c2cccc(CNC(=O)Nc3c(F)cccc3F)c2)c(O)c(-c2cc3c(N)[nH]ccc-3n2)c1	2.4	>20	8.59	–	–	–
CC(C)(C(=O)O)c1cc(-c2cccc(CNC(=O)Nc3ccc(C(=O)O)cc3)c2)c(O)c(-c2cc3c(N)[nH]ccc-3n2)c1	5.8	>20	7.70	–	–	–
Nc1[nH]ccc2nc(-c3cc(C(=O)O)cc(-c4cccc(CNC(=O)[C@@H](O)Cc5ccccc5)c4)c3O)cc1-2	4.5	3.7	8.89	–	–	–
N=C(N)c1ccc2[nH]c(-c3cccc(-c4cc(CNC(N)=O)ccc4O)c3O)nc2c1	–	–	–	3.6	4.05	5.57
Nc1[nH]ccc2nc(-c3cccc(-c4cccc(CNC(=O)[C@@H](O)Cc5ccccc5)c4)c3O)cc1-2	12	22	7.09	38	4.00	4.27
O=C(NCc1cccc(-c2cccc(-c3cc4c[nH]ccc-4n3)c2O)c1)[C@@H](O)Cc1ccccc1	–	–	6.66	12	4.00	4.52
CC(C)(C(=O)O)c1cc(-c2cccc(CNC(=O)[C@@H](O)Cc3ccccc3)c2)c(O)c(-c2cc3c(N)[nH]ccc-3n2)c1	6.4	17	7.82	–	–	–
